Source: ChEMBL document CHEMBL4014309, “Development of an Acrylate Derivative Targeting the NLRP3 Inflammasome for the Treatment of Inflammatory Bowel Disease” (J Med Chem, 2017)
Calls of active or inactive are those of the source. The calls are words filed in the database; no cut-off is given here.

Tests used:
[1] = Cysteamine reactivity in PBS assessed as free compound level at pH 7.4 measured after 4 hrs by DTNB reagent based RP-UHPLC analysis
How it was run: (§1)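 The compound was reacted with excess cysteamine in pH 7.4 phosphate buffer with CH3CN cosolvent at 37 °C. Remaining compound was followed by UHPLC over 4 h, sampled at 30 min, 60 min and 4 h, and expressed as percent of starting concentration.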

Rattus norvegicus [2] = test: Anti-inflammatory activity in DNBS-induced Sprague-Dawley rat colitis model assessed as DNBS-induced IL-1beta levels in colon at 25 mg/kg/day, ig for 6 days simulatneously with 6 days of DNBS-challenge by ELISA (reference value: 22.3 +/- 2.9 ng/mg); type: functional
Rattus norvegicus [3] = test: Antiinflammatory activity in DNBS-induced Sprague-Dawley rat colitis model assessed as DNBS-induced decrease in colonic length at 25 mg/kg/day, ig administered as suspension in olive oil for 6 days simulatneously with 6 days of DNBS-challenge (reference value: -34.4%); type: functional; design: scale not given: the % may be the effect or the level left
[4] = target: NACHT, LRR and PYD domains-containing protein 3 (Homo sapiens) (UniProt Q96P20); test: Inhibition of recombinant human NLRP3 ATPase assessed as hydrolysis of ATP at 50 uM preincubated for 15 mins followed by addition of ATP measured after 40 mins by ADP-Glo assay
How it was run: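 Human recombinant NLRP3 (0.105 µg) in 20 mM Tris-HCl pH 7.8, 133 mM NaCl, 20 mM MgCl2, 3 mM KCl, 0.56 mM EDTA, 0.5% DMSO. Compound (100 or 50 µM) was preincubated 15 min at 37 °C, then ATP (250 µM) was added for 40 min at 37 °C. ADP was read by ADP-Glo luminescence. Result is % inhibition vs vehicle; mean ± SEM, ≥3 experiments.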

Liver = test: Drug metabolism in Sprague-Dawley rat liver microsomes assessed as formation of 2-(2-chlorobenzyl)acrylic acid at 100 uM at <1 min in presence of NADPH by UHPLC-MS analysis; type: ADME, microsome
Rattus norvegicus [5] = test: (§2) Antiinflammatory activity in DNBS-induced Sprague-Dawley rat colitis model assessed as body weight recovery at 12.5 to 50 mg/kg/day, ig administered as suspension in olive oil for 6 days simulatneously with 6 days of DNBS-challenge measured daily during compound dosing; type: functional, organism-based
How it was run: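 Colitis was induced with intrarectal DNBS (15 mg in 0.25 mL 50% ethanol). Intragastric treatment ran 6 days from the day of induction: 1 mg/kg/day in 1% methylcellulose, or 12.5–50 mg/kg/day in olive oil. Body weight change (g) was recorded at the end of treatment, mean ± SEM, n = 10.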

[6] = Cysteamine reactivity in PBS assessed as free compound level at pH 7.4 measured after 30 mins by DTNB reagent based RP-UHPLC analysis; how it was run: as §1
[7] = target: NACHT, LRR and PYD domains-containing protein 3 (Mus musculus) (UniProt Q8R4B8); test: Inhibition of NLRP3 inflammasome in LPS-primed C57BL/6 mouse bone marrow derived macrophages assessed as reduction in nigericin-induced IL-1beta production at 10 uM preincubated for 1 hr followed by stimulation with nigericin measured after 30 mins by ELISA
How it was run: (§3)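 Bone marrow macrophages from C57BL/6 mice, differentiated with 20% L-cell medium, primed with LPS (1 µg/mL, 3 h). Test agent or vehicle was added for 1 h, then ATP (5 mM, 30 min) or nigericin (10 µM, 30 min). IL-1β in the medium was measured by ELISA. LDH in the medium was measured colorimetrically as % of total cellular LDH.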

[8] = target: NACHT, LRR and PYD domains-containing protein 3 (Mus musculus) (UniProt Q8R4B8); test: Inhibition of NLRP3 inflammasome in LPS-primed C57BL/6 mouse bone marrow derived macrophages assessed as reduction in nigericin-induced caspase-1 activation at 10 to 100 uM preincubated for 1 hr followed by stimulation with nigericin measured after 30 mins by Western blot analysis
[9] = target: NACHT, LRR and PYD domains-containing protein 3 (Homo sapiens) (UniProt Q96P20); test: Inhibition of recombinant YFP-tagged NLRP3 (unknown origin) expressed in HEK293 cells co-expressing luciferase assessed as reduction in nigericin-induced intracellular K+ decrease-mediated conformational changes in protein at 10 to 100 uM measured after 24 hrs by BRET assay; type: cell-based
How it was run: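 HEK293 cells stably expressing YFP-NLRP3-Luc were grown in DMEM with 10% FCS, plated on poly-L-lysine, and exposed to compound or vehicle (15 h per methods; 24 h per figure legend). Cells were washed, then BRET was read after adding coelenterazine-H (5 µM). Kinetics used nigericin (10 µM) in vehicle or high-K+ (140 mM) buffer. Slopes of three phases were taken; mean ± SEM, n = 5–12.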

Rattus norvegicus [10] = test: Anti-inflammatory activity in DNBS-induced Sprague-Dawley rat colitis model assessed as reduction in DNBS-induced increase in MPO levels in colon at 12.5 to 50 mg/kg/day, ig for 6 days simulatneously with 6 days of DNBS-challenge by ELISA; type: functional, organism-based
How it was run: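 DNBS colitis (15 mg intrarectal in 50% ethanol) was treated by the intragastric route for 6 days from induction (1 mg/kg/day in 1% methylcellulose, or 12.5–50 mg/kg/day in olive oil). Colonic samples (30 mg) were taken adjacent and distal to the necrotic area, homogenized, and assayed for MPO by ELISA. Results are ng MPO per mg tissue, mean ± SEM, n = 10.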

Rattus norvegicus [11] = test: Anti-inflammatory activity in DNBS-induced Sprague-Dawley rat colitis model assessed as DNBS-induced IL-1beta levels in colon at 50 mg/kg/day, ig for 6 days simulatneously with 6 days of DNBS-challenge by ELISA (reference value: 22.3 +/- 2.9 ng/mg); type: functional
Rattus norvegicus [12] = test: as §2, with “reduction in DNBS-induced spleen” for “body”, “increase by measuring increase in spleen weight” for “recovery”, “12.5” for “12.5 to 50”, “dosing (reference value: 39.3%)” for “dosing”; type: functional; design: scale not given: the % may be the effect or the level left
How it was run: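 Spleen weight was used as an index of systemic inflammation. Rats had intrarectal DNBS (15 mg/0.25 mL 50% ethanol) and 6 days of intragastric dosing: 1 mg/kg/day in 1% methylcellulose, or 12.5–50 mg/kg/day in 0.2 mL olive oil. The spleen was weighed at sacrifice and expressed as percent increase versus control, n = 10.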

Rattus norvegicus [13] = test: Anti-inflammatory activity in DNBS-induced Sprague-Dawley rat colitis model assessed as DNBS-induced TNFalpha levels in colon at 12.5 mg/kg/day, ig for 6 days simulatneously with 6 days of DNBS-challenge by ELISA (reference value: 5.9 +/- 0.6 pg/mg); type: functional
HEK293 = test: Cytotoxicity against HEK293 cells assessed as extracellular LDH level at 10 to 100 uM after 24 hrs; type: cell-based; details: human, hek293, 24 h
Duodenum = test: Drug metabolism in Sprague-Dawley rat duodenum assessed as 2-(2-chlorobenzyl)acrylic acid level at 12.5 mg as suspension in olive oil measured after 2 hrs by UHPLC-MS analysis; type: ADME, tissue-based; details: in vivo
[14] = target: NACHT, LRR and PYD domains-containing protein 3 (Mus musculus) (UniProt Q8R4B8); test: Inhibition of NLRP3 inflammasome in LPS-primed C57BL/6 mouse bone marrow derived macrophages assessed as reduction in nigericin-induced pyroptosis at 10 to 100 uM preincubated for 1 hr followed by stimulation with ATP measured after 30 mins by LDH release assay; how it was run: as §3

NACHT, LRR and PYD domains-containing protein 3 (Mus musculus), sequence (Q8R4B8 whole entry, the tested form may be a part): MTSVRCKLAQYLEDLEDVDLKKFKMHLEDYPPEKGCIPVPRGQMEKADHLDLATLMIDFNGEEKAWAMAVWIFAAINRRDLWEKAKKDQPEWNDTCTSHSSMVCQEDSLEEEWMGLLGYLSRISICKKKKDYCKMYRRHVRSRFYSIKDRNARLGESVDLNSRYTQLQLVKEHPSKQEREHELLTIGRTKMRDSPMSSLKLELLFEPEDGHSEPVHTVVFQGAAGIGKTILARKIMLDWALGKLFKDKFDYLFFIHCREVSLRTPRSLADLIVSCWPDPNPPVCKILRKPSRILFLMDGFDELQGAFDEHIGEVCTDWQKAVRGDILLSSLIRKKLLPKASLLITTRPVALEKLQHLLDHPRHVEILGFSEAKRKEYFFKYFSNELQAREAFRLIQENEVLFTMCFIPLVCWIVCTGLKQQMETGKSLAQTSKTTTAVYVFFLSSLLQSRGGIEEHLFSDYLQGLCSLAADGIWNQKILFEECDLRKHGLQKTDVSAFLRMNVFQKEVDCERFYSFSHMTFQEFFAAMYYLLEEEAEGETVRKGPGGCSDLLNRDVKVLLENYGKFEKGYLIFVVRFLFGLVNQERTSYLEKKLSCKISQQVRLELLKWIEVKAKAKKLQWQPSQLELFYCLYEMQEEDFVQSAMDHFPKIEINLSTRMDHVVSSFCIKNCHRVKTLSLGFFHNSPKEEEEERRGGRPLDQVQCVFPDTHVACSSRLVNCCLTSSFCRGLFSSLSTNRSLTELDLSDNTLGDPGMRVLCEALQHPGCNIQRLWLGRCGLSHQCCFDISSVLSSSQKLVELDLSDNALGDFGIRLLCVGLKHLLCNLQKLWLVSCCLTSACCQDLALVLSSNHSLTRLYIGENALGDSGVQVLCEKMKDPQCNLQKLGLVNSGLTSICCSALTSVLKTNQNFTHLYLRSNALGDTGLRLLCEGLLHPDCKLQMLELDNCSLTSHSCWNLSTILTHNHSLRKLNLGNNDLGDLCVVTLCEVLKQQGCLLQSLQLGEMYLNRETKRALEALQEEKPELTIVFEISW
NACHT, LRR and PYD domains-containing protein 3 (Homo sapiens), sequence (Q96P20 whole entry, the tested form may be a part): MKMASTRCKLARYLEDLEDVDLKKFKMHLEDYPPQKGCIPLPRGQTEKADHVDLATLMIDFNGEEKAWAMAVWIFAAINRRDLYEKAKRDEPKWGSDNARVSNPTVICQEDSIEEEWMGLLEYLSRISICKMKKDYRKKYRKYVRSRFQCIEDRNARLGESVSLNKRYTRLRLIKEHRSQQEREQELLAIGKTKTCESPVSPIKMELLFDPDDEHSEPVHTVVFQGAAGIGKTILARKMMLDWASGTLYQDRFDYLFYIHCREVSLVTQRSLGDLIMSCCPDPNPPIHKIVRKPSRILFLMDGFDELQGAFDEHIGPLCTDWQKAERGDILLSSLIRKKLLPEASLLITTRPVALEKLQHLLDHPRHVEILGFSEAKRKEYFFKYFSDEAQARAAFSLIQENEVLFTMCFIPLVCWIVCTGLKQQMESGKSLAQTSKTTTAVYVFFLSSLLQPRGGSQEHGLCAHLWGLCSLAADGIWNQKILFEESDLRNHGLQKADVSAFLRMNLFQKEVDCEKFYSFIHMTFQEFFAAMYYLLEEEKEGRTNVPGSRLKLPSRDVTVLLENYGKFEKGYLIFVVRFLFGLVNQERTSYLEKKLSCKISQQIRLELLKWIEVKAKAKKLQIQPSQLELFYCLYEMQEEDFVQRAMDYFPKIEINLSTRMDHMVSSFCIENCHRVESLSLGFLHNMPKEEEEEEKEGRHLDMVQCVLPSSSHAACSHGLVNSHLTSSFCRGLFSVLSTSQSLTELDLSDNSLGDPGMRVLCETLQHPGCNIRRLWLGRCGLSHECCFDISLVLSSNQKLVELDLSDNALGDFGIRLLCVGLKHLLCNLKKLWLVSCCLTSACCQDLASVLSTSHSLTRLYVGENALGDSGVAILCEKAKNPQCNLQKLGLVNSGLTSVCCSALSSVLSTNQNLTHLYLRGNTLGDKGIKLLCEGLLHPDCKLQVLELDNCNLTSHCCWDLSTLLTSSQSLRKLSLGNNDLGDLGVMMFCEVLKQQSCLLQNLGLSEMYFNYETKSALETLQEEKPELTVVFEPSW

inhibition [4]: 29%
Drug metabolism (Liver): Metabolite_Detected
inhibition [7]: Active
inhibition [8]: Active
inhibition [9]: Active
Drug metabolism (Duodenum): Metabolite_Detected
inhibition [14]: Active
Compound: C=C(Cc1ccccc1Cl)C(=O)OCC
Stability [1]: 77.5%
Activity (Rattus norvegicus [2]): 12.8 ng/mg
Activity (Rattus norvegicus [3]): -13%
Activity (Rattus norvegicus [5]): Active
Stability [6]: 89.4%
Activity (Rattus norvegicus [10]): Active
Activity (Rattus norvegicus [11]): 6.6 ng/mg
Activity (Rattus norvegicus [12]): 2.2%
Activity (Rattus norvegicus [13]): 3.5 pg/mg
Activity (HEK293): Non-Toxic
